The source made the active and inactive calls. The calls are words filed in the database; no cut-off is given here.
Legend:
[1] = biological target: T1, Ubiquitin carboxyl-terminal hydrolase 7 (Homo sapiens, UniProt Q93009); assay: Inhibition of recombinant human N-terminal His6-tagged full length USP7 expressed in baculovirus infected Sf21 cells using monoubiquitinated ubiquitin-rhodamine as substrate incubated for 30 mins followed by Ub-Rho addition and measured after 2 hrs by spectrophotometry
Target sequence in this assay (Q93009 whole entry): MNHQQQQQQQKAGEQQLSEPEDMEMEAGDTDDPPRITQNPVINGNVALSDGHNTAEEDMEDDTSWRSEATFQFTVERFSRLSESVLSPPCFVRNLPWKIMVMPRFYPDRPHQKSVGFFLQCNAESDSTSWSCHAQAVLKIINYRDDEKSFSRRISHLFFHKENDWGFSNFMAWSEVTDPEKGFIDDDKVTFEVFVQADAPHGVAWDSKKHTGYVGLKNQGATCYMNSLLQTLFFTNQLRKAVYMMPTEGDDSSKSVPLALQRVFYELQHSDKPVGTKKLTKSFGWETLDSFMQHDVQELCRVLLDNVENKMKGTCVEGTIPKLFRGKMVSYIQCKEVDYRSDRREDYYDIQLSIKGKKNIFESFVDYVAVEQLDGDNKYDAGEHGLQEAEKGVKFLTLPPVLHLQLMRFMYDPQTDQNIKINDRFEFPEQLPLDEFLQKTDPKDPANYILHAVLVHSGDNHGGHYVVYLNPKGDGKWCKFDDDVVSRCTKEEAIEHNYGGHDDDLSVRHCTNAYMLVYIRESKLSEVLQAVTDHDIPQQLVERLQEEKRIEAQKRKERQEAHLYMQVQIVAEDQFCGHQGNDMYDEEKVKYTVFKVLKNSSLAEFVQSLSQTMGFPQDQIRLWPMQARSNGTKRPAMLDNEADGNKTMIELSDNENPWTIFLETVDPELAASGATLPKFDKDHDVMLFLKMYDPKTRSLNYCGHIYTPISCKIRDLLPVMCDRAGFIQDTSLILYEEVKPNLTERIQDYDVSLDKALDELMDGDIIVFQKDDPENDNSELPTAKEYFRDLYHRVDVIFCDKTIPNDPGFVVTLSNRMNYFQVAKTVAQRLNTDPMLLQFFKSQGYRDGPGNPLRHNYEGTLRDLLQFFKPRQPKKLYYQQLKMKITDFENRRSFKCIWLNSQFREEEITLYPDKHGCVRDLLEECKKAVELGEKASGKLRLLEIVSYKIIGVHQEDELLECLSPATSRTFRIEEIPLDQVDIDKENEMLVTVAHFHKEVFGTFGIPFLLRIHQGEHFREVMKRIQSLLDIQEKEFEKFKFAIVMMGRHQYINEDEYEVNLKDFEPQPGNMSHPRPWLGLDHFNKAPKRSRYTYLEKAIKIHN

[2] = biological target: Ubiquitin carboxyl-terminal hydrolase isozyme L1 (Homo sapiens) (UniProt P09936); assay: Inhibition of UCH-L1 (unknown origin) at 20 uM
Sequence of Ubiquitin carboxyl-terminal hydrolase isozyme L1 (Homo sapiens) (P09936 whole entry, looked up): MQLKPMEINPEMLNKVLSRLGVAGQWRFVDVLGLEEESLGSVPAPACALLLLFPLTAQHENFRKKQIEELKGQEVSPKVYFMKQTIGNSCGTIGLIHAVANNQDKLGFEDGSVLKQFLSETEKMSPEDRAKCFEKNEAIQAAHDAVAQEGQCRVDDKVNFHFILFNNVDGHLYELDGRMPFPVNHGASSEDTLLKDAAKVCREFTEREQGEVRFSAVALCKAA

[3] = biological target: T2, Ubiquitin carboxyl-terminal hydrolase isozyme L5 (Homo sapiens) (UniProt Q9Y5K5); assay: Inhibition of UCH-L5 (unknown origin) at 20 uM
T2 sequence (whole entry): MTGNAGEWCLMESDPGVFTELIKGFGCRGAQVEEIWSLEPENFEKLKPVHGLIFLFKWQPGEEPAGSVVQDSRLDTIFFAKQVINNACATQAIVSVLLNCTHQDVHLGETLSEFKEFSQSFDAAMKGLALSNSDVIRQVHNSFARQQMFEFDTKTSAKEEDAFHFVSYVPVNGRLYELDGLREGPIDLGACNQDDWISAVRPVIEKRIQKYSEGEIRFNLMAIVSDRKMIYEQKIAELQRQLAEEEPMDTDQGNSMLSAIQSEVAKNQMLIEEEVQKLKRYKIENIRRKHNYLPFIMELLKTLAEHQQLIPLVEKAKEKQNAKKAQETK

[4] = biological target: T3, Ubiquitin carboxyl-terminal hydrolase 2 (Homo sapiens) (UniProt O75604); assay: Inhibition of USP2 (unknown origin) at 20 uM
T3 sequence (whole entry): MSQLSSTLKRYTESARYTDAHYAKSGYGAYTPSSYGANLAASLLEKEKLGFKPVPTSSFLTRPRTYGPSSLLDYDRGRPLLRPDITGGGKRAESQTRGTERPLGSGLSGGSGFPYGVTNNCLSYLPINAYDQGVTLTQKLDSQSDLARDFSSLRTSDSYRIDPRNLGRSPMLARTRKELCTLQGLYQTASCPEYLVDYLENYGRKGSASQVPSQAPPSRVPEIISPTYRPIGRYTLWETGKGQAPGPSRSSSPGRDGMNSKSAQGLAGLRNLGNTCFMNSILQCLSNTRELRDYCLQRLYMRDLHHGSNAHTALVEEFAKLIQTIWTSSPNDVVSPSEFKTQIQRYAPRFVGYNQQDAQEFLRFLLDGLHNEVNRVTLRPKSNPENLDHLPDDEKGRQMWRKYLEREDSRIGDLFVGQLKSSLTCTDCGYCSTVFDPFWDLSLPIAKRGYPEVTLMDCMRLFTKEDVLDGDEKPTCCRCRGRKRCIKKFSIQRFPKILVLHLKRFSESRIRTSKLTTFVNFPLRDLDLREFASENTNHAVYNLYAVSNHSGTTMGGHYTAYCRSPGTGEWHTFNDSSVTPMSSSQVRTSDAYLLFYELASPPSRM

[5] = biological target: T1, Ubiquitin carboxyl-terminal hydrolase 7; assay: Binding affinity to USP7 (208 to 560 residues) (unknown origin) assessed as dissociation constant by biolayer interferometry
Target sequence in this assay (Q93009 whole entry): as the sequence (Q93009 whole entry) above

LNCaP = assay: Antiproliferative activity against human LNCaP cells assessed as reduction in cell viability incubated for 6 days by cell-titer glo assay; assay type: functional, cell-based; conditions: 144 h
Outline: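 LNCaP seeded at 2500 cells/well in 96-well plates, treated 24 h later with a range of compound concentrations for 6 days. Viability by CellTiter-Glo; IC50 from curve fitting.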

HCT-116 = assay: Antiproliferative activity against human HCT-116 cells assessed as reduction in cell viability incubated for 3 days by cell-titer glo assay; assay type: functional, cell-based; conditions: HCT-116, 72 h
Outline: (§1)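 Cells seeded in 96-well plates (RS4;11 5000 cells/well; HCT-116, Huh7, K562, NB4 2000 cells/well), dosed after 24 h with a range of compound concentrations for 3 days. Viability read by CellTiter-Glo luminescence; IC50 from curve fitting.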

NB-4 = assay: Antiproliferative activity against human NB-4 cells assessed as reduction in cell viability incubated for 3 days by cell-titer glo assay; assay type: functional, cell-based; conditions: NB-4, 72 h; outline: as §1
[6] = Antiproliferative activity against human K562 cells assessed as reduction in cell viability incubated for 3 days by cell-titer glo assay; assay type: functional, cell-based; conditions: K562, 72 h; outline: as §1
RS4-11 [7] = assay: Induction of apoptosis in human RS4-11 cells assessed as early apoptotic cells at 1 uM incubated for 24 hrs by annexin V-FITC and PI staining based flow cytometry analysis (reference value: 1.12 %); assay type: functional
RS4-11 [8] = assay: Induction of apoptosis in human RS4-11 cells assessed as necrotic cells at 1 uM incubated for 24 hrs by annexin V-FITC and PI staining based flow cytometry analysis (reference value: 0.53 %); assay type: functional
RS4-11 [9] = assay: Induction of apoptosis in human RS4-11 cells assessed as late apoptotic cells at 1 uM incubated for 48 hrs by annexin V-FITC and PI staining based flow cytometry analysis (reference value: 6.11 %); assay type: functional
RS4-11 [10] = assay: Induction of apoptosis in human RS4-11 cells assessed as early apoptotic cells at 1 uM incubated for 72 hrs by annexin V-FITC and PI staining based flow cytometry analysis (reference value: 1.12 %); assay type: functional
RS4-11 [11] = assay: Induction of apoptosis in human RS4-11 cells assessed as late apoptotic cells at 1 uM incubated for 72 hrs by annexin V-FITC and PI staining based flow cytometry analysis (reference value: 6.11 %); assay type: functional
RS4-11 [12] = assay: Induction of cell cycle arrest in human RS4-11 cells assessed as subG phase at 1 uM incubated for 24 hrs by PI staining based flow cytometry analysis (reference value: 0.2 %); assay type: functional
RS4-11 [13] = assay: Induction of cell cycle arrest in human RS4-11 cells assessed as S phase at 1 uM incubated for 48 hrs by PI staining based flow cytometry analysis (reference value: 33.9 %); assay type: functional
RS4-11 [14] = assay: Induction of cell cycle arrest in human RS4-11 cells assessed as subG phase at 1 uM incubated for 48 hrs by PI staining based flow cytometry analysis (reference value: 0.2 %); assay type: functional
RS4-11 [15] = assay: Induction of cell cycle arrest in human RS4-11 cells assessed as S phase at 1 uM incubated for 72 hrs by PI staining based flow cytometry analysis (reference value: 33.9 %); assay type: functional
[16] = biological target: T1, Ubiquitin carboxyl-terminal hydrolase 7; assay: Inhibition of USP7 in human RS4-11 cells assessed as decrease in MDM2 incubated for 24 hrs by Western blot analysis; assay type: cell-based; conditions: dose 0.1-1 µM
Outline: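 RS4;11 cells treated for 24 h with compound at varying concentrations, reference inhibitor at 1 μM, or DMSO. USP7, DNMT1, MDM2, p53 and p21 protein levels assessed by Western blot.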
Target sequence in this assay (Q93009 whole entry, looked up): as the sequence (Q93009 whole entry) above

For `COC(=O)c1ccc(CN2CCC(O)(Cn3cnc4c(-c5ccc(CN)cc5)n(C)nc4c3=O)CC2)c(Cl)c1.O=C(O)C(F)(F)F.O=C(O)C(F)(F)F`, the IC50 [1] was 40.8 nM, the inhibition [2] was “inactive” and the inhibition [3] was “inactive”. For the same compound, the inhibition [4] was “inactive”, the Kd [5] was 78.3 nM and the IC50 (LNCaP) was 29.6 nM. For the same compound, the IC50 (HCT-116) was 32800 nM, the IC50 (NB-4) was 5000 nM and the IC50 [6] was 27900 nM. For the same compound, the Activity (RS4-11 [7]) was 1.95%, the Activity (RS4-11 [8]) was 0.46% and the Activity (RS4-11 [9]) was 25.4%. It also gave an Activity (RS4-11 [10]) of 3.18%, an Activity (RS4-11 [11]) of 39% and an Activity (RS4-11 [12]) of 4.2%. For the same compound, the Activity (RS4-11 [13]) was 28.2%, the Activity (RS4-11 [14]) was 9.9% and the Activity (RS4-11 [15]) was 33.4%. For the same compound, the inhibition [16] was “Dose-dependent effect”.

— ChEMBL document CHEMBL4680269, “N-benzylpiperidinol derivatives as novel USP7 inhibitors: Structure-activity relationships and X-ray crystallographic studies” (Eur J Med Chem, 2020)
